The source made the active and inactive calls. No cut-off for these calls is given here.
How the values were obtained:
[1] = test system: PC-3; test: Cytotoxicity against human PC3 cells assessed as cell growth inhibition after 48 hrs by MTT assay; type: functional, cell-based; conditions: PC-3, 48 h
[2] = test system: HeLa; test: Cytotoxicity against human HeLa cells assessed as cell growth inhibition after 48 hrs by MTT assay; type: functional, cell-based
[3] = test system: A549; test: Cytotoxicity against human A549 cells assessed as cell growth inhibition after 48 hrs by MTT assay; type: functional, cell-based; conditions: A549, 48 h
[4] = test system: HT-1080; test: Cytotoxicity against human HT1080 cells assessed as cell growth inhibition after 48 hrs by MTT assay; type: functional, cell-based; conditions: HT-1080, 48 h
[5] = test system: HEK-293T; test: Cytotoxicity against HEK293T cells assessed as cell growth inhibition after 48 hrs by MTT assay; type: cell-based; conditions: Homo sapiens
[6] = test system: MDA-MB-231; test: Cytotoxicity against human MDA-MB-231 cells assessed as cell growth inhibition after 48 hrs by MTT assay; type: functional, cell-based; conditions: MDA-MB-231, 48 h
[7] = Selectivity index, ratio of IC50 for HEK293T cells to IC50 for human MDA-MB-231 cells; type: toxicity; conditions: HEK293T cells versus MDA-MB-231 cells, read-out: Ratio IC50
[8] = Selectivity index, ratio of IC50 for HEK293T cells to IC50 for human PC3 cells; type: toxicity; conditions: HEK293T cells versus PC3 cells, read-out: Ratio IC50
[9] = Selectivity index, ratio of IC50 for HEK293T cells to IC50 for human HeLa cells; type: toxicity; conditions: HEK293T cells versus HeLa cells, read-out: Ratio IC50
[10] = Selectivity index, ratio of IC50 for HEK293T cells to IC50 for human A549 cells; type: toxicity; conditions: HEK293T cells versus A549 cells, read-out: Ratio IC50
[11] = Selectivity index, ratio of IC50 for HEK293T cells to IC50 for human HT1080 cells; type: toxicity; conditions: HEK293T cells versus HT1080 cells, read-out: Ratio IC50
[12] = test system: A549; test: Antimigratory activity in human A549 cells assessed as reduction in wound healing at cytotoxic IC50 concentration after 24 to 48 hrs by phase contrast microscopy; type: functional, cell-based
Outline: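 A549 cells (5×10^5/well) grown 24 h to confluent monolayer, scratched with sterile 200 µL pipette tip, washed twice with PBS. Medium with compound at its IC50 added; untreated wells as control. Wound closure photographed by phase contrast microscopy at 0, 24 and 48 h in three or more random fields.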

[13] = test system: A549; test: Inhibition of filamentous actin polymerization in human A549 cells assessed as reduction in F-actin extension at the periphery at cytotoxic IC50 concentration after 24 hrs by rhodamine-phalloidin/Hoechst 33242 double staining based fluorescent microscopy; type: cell-based
Outline: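 A549 cells (1×10^6/well) grown on coverslips 24 h, treated 24 h at IC50 concentration, PBS-washed, fixed in 4% paraformaldehyde. Stained with rhodamine-phalloidin for F-actin and Hoechst 33242 for nuclei, mounted in anti-fade, imaged by fluorescence microscopy at 20X; DMSO-treated cells as control.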

[14] = test system: A549; test: Induction of apoptosis in human A549 cells assessed as formation of fragmented nuclei at cytotoxic IC50 concentration after 24 hrs by Hoechst 33242-staining based fluorescent microscopy; type: functional, cell-based
Outline: (§1)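 A549 cells (5×10^4/well) adhered 24 h on coverslips, exposed 24 h to IC50 concentration, fixed 10 min in 4% paraformaldehyde at 4 °C, stained with Hoechst 33242 (5 µg/mL) 30 min at room temperature. Nuclear morphology examined by fluorescence microscopy (ex 350/em 460 nm, 40x).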

[15] = test system: A549; test: Induction of apoptosis in human A549 cells assessed as formation of shrinked nuclei at cytotoxic IC50 concentration after 24 hrs by Hoechst 33242-staining based fluorescent microscopy; type: functional, cell-based; outline: as §1
[16] = test system: A549; test: Induction of ROS production in human A549 cells at cytotoxic IC50 concentration after 24 hrs by DCFH-DA-dye based fluorescent microscopy; type: functional, cell-based
[17] = test system: A549; test: Induction of apoptosis in human A549 cells assessed as loss of mitochondrial membrane potential at cytotoxic IC50 concentration after 24 hrs by rhodamine-123 dye based spectrofluorometery relative to control; type: functional
Outline: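 A549 cells (5×10^5 cells/mL) adhered overnight, treated 24 h at IC50 concentration, trypsinised, washed and stained with rhodamine-123 (10 µg/mL) in PBS 30 min at room temperature. After two PBS washes, fluorescence measured by spectrofluorometer versus DMSO control; mean ± SD of three independent experiments.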

[18] = test system: A549; test: Induction of apoptosis in human A549 cells assessed as viable cells at cytotoxic IC50 concentration after 24 hrs by Annexin V-FITC/propidium iodide dual staining based flow cytometry (reference value: 84.8%); type: functional
[19] = test system: A549; test: Induction of apoptosis in human A549 cells assessed as early apoptotic cells at cytotoxic IC50 concentration after 24 hrs by Annexin V-FITC/propidium iodide dual staining based flow cyclometry (reference value: 9.8%); type: functional
[20] = test system: A549; test: Induction of apoptosis in human A549 cells assessed as late apoptotic cells at cytotoxic IC50 concentration after 24 hrs by Annexin V-FITC/propidium iodide dual staining based flow cytometry (reference value: 1.6%); type: functional
[21] = test system: A549; test: Induction of apoptosis in human A549 cells assessed as necrotic cells at cytotoxic IC50 concentration after 24 hrs by Annexin V-FITC/propidium iodide dual staining based flow cytometry (reference value: 3.7%); type: functional

Compound: COc1cc(-c2nc3cc(/C=C4\SC(=O)N(CC(=O)N5CCCC5)C4=O)ccc3[nH]2)cc(OC)c1OC
- IC50 [1]: 8.37 µM
- IC50 [2]: 4.78 µM
- IC50 [3]: 0.91 µM
- IC50 [4]: 2.47 µM
- IC50 [5]: 12.7 µM
- IC50 [6]: 2.88 µM

Compound: COc1cc(OC)c(-c2nc3cc(/C=C4\SC(=O)N(CC(=O)N5CCCCC5)C4=O)ccc3[nH]2)cc1OC
- IC50 [1]: > 50 µM
- IC50 [2]: 6.89 µM
- IC50 [3]: 14.5 µM
- IC50 [4]: 8.76 µM
- IC50 [5]: > 50 µM
- IC50 [6]: > 50 µM

Compound: COc1cc(CN2C(=O)S/C(=C\c3ccc4[nH]c(-c5cc(OC)c(OC)c(OC)c5)nc4c3)C2=O)cc(OC)c1OC
- IC50 [1]: 10.2 µM
- IC50 [2]: 2.24 µM
- IC50 [3]: 0.53 µM
- IC50 [4]: 0.98 µM
- IC50 [5]: 16.6 µM
- IC50 [6]: 0.27 µM

Compound: COc1cc(-c2nc3cc(/C=C4\SC(=O)N(Cc5cccc(C)c5)C4=O)ccc3[nH]2)cc(OC)c1OC
- IC50 [1]: 4.37 µM
- IC50 [2]: 1.44 µM
- IC50 [3]: 0.93 µM
- IC50 [4]: 4.58 µM
- IC50 [5]: 18.9 µM
- IC50 [6]: 3.26 µM

Compound: COc1ccc(-c2nc3cc(/C=C4\SC(=O)NC4=O)ccc3[nH]2)cc1OC
- IC50 [1]: 8.72 µM
- IC50 [2]: 7.83 µM
- IC50 [3]: 0.57 µM
- IC50 [4]: 2.43 µM
- IC50 [5]: 21.7 µM
- IC50 [6]: 13.6 µM

Compound: COc1cc(-c2nc3cc(/C=C4\SC(=O)N(Cc5ccccc5)C4=O)ccc3[nH]2)cc(OC)c1OC
- IC50 [1]: 2.5 µM
- IC50 [2]: 0.95 µM
- IC50 [3]: 0.67 µM
- IC50 [4]: 0.66 µM
- IC50 [5]: 8.21 µM
- IC50 [6]: 2.29 µM

Compound: COc1ccc(-c2nc3cc(/C=C4\SC(=O)N(CC(=O)c5ccccc5)C4=O)ccc3[nH]2)cc1OC
- IC50 [1]: 0.43 µM
- IC50 [2]: 7.48 µM
- IC50 [3]: 0.74 µM
- IC50 [4]: 0.59 µM
- IC50 [5]: 27.8 µM
- IC50 [6]: 2.04 µM

Compound: COc1cc(-c2nc3cc(/C=C4\SC(=O)NC4=O)ccc3[nH]2)ccc1OCC(C)C
- IC50 [1]: 2.98 µM
- IC50 [2]: 5.22 µM
- IC50 [3]: 5.11 µM
- IC50 [4]: 4.45 µM
- IC50 [5]: 14.1 µM
- IC50 [6]: 7.78 µM

Compound: COc1cc(-c2nc3cc(/C=C4\SC(=O)N(CC(=O)N5CCCCC5)C4=O)ccc3[nH]2)cc(OC)c1OC
- IC50 [1]: 14.7 µM
- IC50 [2]: 23.3 µM
- IC50 [3]: 0.98 µM
- IC50 [4]: 3.65 µM
- IC50 [5]: 21.5 µM
- IC50 [6]: 34.9 µM

Compound: COc1cc(OC)c(-c2nc3cc(/C=C4\SC(=O)N(Cc5cccc(C)c5)C4=O)ccc3[nH]2)cc1OC
- IC50 [1]: 0.63 µM
- IC50 [2]: 0.18 µM
- IC50 [3]: 0.13 µM
- IC50 [4]: 0.19 µM
- IC50 [5]: 3.35 µM
- IC50 [6]: 1.78 µM
- selectivity ratio [7]: 1.9
- selectivity ratio [8]: 5.3
- selectivity ratio [9]: 18.6
- selectivity ratio [10]: 25.8
- selectivity ratio [11]: 17.6

Compound: COc1cc(-c2nc3cc(/C=C4\SC(=O)N(CC(=O)N5CCOCC5)C4=O)ccc3[nH]2)cc(OC)c1OC
- IC50 [1]: 5.94 µM
- IC50 [2]: 16.3 µM
- IC50 [3]: 2.93 µM
- IC50 [4]: 1.68 µM
- IC50 [5]: 18.8 µM
- IC50 [6]: 14.9 µM

Compound: COc1ccc(-c2nc3cc(/C=C4\SC(=O)N(Cc5cc(OC)c(OC)c(OC)c5)C4=O)ccc3[nH]2)cc1OC
- IC50 [1]: > 50 µM
- IC50 [2]: 0.32 µM
- IC50 [3]: 0.13 µM
- IC50 [4]: 0.27 µM
- IC50 [5]: 6.76 µM
- IC50 [6]: 29.1 µM
- selectivity ratio [9]: 21.1
- selectivity ratio [10]: 52
- selectivity ratio [11]: 25.3
- Activity [12]: Active
- inhibition [13]: Active
- Activity [14]: Active
- Activity [15]: Active
- Activity [16]: Active
- Activity [17]: 31.6%
- Activity [18]: 63.5%
- Activity [19]: 25.1%
- Activity [20]: 8.7%
- Activity [21]: 2.7%

Compound: COc1cc(-c2nc3cc(/C=C4\SC(=O)N(CC(=O)c5ccccc5)C4=O)ccc3[nH]2)cc(OC)c1OC
- IC50 [1]: > 50 µM
- IC50 [2]: 26.3 µM
- IC50 [3]: 0.88 µM
- IC50 [4]: 0.57 µM
- IC50 [5]: 13.6 µM
- IC50 [6]: > 50 µM

Compound: COc1cc(-c2nc3cc(/C=C4\SC(=O)NC4=O)ccc3[nH]2)cc(OC)c1OC
- IC50 [1]: 12 µM
- IC50 [2]: 1.67 µM
- IC50 [3]: 3.57 µM
- IC50 [4]: 3.12 µM
- IC50 [5]: 13.6 µM
- IC50 [6]: 6.83 µM

Compound: COc1ccc(-c2nc3cc(/C=C4\SC(=O)N(CC(=O)N5CCOCC5)C4=O)ccc3[nH]2)cc1OC
- IC50 [1]: > 50 µM
- IC50 [2]: 7.51 µM
- IC50 [3]: 8.93 µM
- IC50 [4]: 3.32 µM
- IC50 [5]: > 50 µM
- IC50 [6]: > 50 µM

Compound: COc1cc(OC)c(-c2nc3cc(/C=C4\SC(=O)NC4=O)ccc3[nH]2)cc1OC
- IC50 [1]: 6.32 µM
- IC50 [2]: 15.4 µM
- IC50 [3]: 1.84 µM
- IC50 [4]: 6.35 µM
- IC50 [5]: 15.3 µM
- IC50 [6]: 24.5 µM

Compound: COc1cc(-c2nc3cc(/C=C4\SC(=O)N(Cc5cc(OC)c(OC)c(OC)c5)C4=O)ccc3[nH]2)ccc1OCC(C)C
- IC50 [1]: 0.11 µM
- IC50 [2]: 0.25 µM
- IC50 [3]: 0.096 µM
- IC50 [4]: 0.16 µM
- IC50 [5]: 6.65 µM
- IC50 [6]: 4.37 µM
- selectivity ratio [7]: 1.5
- selectivity ratio [8]: 60.5
- selectivity ratio [9]: 26.6
- selectivity ratio [10]: 69.3
- selectivity ratio [11]: 41.6
- Activity [12]: Active
- inhibition [13]: Active
- Activity [14]: Active
- Activity [15]: Active
- Activity [16]: Active
- Activity [17]: 37.3%
- Activity [18]: 66.1%
- Activity [19]: 21.9%
- Activity [20]: 8.3%
- Activity [21]: 3.7%

Compound: COc1cc(OC)c(-c2nc3cc(/C=C4\SC(=O)N(CC(=O)N5CCOCC5)C4=O)ccc3[nH]2)cc1OC
- IC50 [1]: 11.7 µM
- IC50 [2]: 0.51 µM
- IC50 [3]: 0.66 µM
- IC50 [4]: 1.12 µM
- IC50 [5]: 35.7 µM
- IC50 [6]: 21.3 µM

— ChEMBL document CHEMBL4190240, “Conventional and microwave-assisted synthesis of new 1H-benzimidazole-thiazolidinedione derivatives: A potential anticancer scaffold” (Eur J Med Chem, 2017)
